Test results taken from ChEMBL document CHEMBL1772954, “Antifungal, cytotoxic and SAR studies of a series of N-alkyl, N-aryl and N-alkylphenyl-1,4-pyrrolediones and related compounds” (Bioorg Med Chem, 2011).
Values after ≈ are worked out from the molar mass of the structure shown.

How the values were obtained:
Type in all cases: functional
[1] = test system: Aspergillus flavus; assay: Antifungal activity against Aspergillus flavus ATCC 9170
Method in brief: (§1)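 Broth microdilution per CLSI M38-A2 in RPMI-1640 with MOPS at pH 7.0. Inoculum 1-5 × 10^3 CFU/mL, with twofold compound dilutions spanning 250-0.24 µg/ml (final DMSO <1%). Plates incubated at 35 °C, moist and dark, and read when the control fungus had grown. MIC is total growth inhibition. MFC comes from subculturing clear wells in duplicate onto SDA.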

[2] = test system: Trichophyton mentagrophytes; assay: Antifungal activity against Trichophyton mentagrophytes ATCC 9972
Method in brief: (§2)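 Dermatophytes tested by CLSI M38-A2 microdilution in MOPS-buffered RPMI-1640 at pH 7.0. Inoculum 1-5 × 10^3 CFU/mL; compounds 250 to 0.24 µg/ml in twofold steps, final DMSO <1%. Incubated at 28 °C in a moist, dark chamber and read according to control growth. MIC is the lowest concentration with complete inhibition. MFC is the lowest concentration with no growth after duplicate subculture on SDA.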

[3] = test system: Cryptococcus neoformans; assay: Antifungal activity against Cryptococcus neoformans ATCC 32264
Method in brief: (§3)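 CLSI M27-A3 broth microdilution in RPMI-1640 buffered to pH 7.0 with MOPS. Inoculum 1-5 × 10^3 CFU/mL. Compound twofold dilutions from 250 to 0.24 µg/ml, final DMSO <1%. Incubated at 35 °C in a moist, dark chamber and read at 48 h. MIC is the lowest concentration giving total growth inhibition. For MFC, 5 µL from clear wells was plated in duplicate on SDA; MFC is the lowest concentration with no growth.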

[4] = test system: Candida tropicalis; assay: Antifungal activity against Candida tropicalis C 131 2000; method in brief: as §3
[5] = test system: Aspergillus fumigatus; assay: Antifungal activity against Aspergillus fumigatus ATCC 26934; method in brief: as §1
[6] = test system: Aspergillus niger; assay: Antifungal activity against Aspergillus niger ATCC 9029; method in brief: as §1
[7] = test system: Candida albicans; assay: Antifungal activity against Candida albicans ATCC 10213; method in brief: as §3
[8] = test system: Saccharomyces cerevisiae; assay: Antifungal activity against Saccharomyces cerevisiae ATCC 9763; method in brief: as §3
[9] = test system: Trichophyton rubrum; assay: Antifungal activity against Trichophyton rubrum C 113 2000; method in brief: as §2
[10] = test system: Nannizzia gypsea; assay: Antifungal activity against Microsporum gypseum C 115 2000; method in brief: as §2

SMILES | MIC [1] [µg/mL] | MIC [2] [µg/mL] | MIC [3] [µg/mL] | MIC [4] [µg/mL] | MIC [5] [µg/mL] | MIC [6] [µg/mL] | MIC [7] [µg/mL] | MIC [8] [µg/mL] | MIC [9] [µg/mL] | MIC [10] [µg/mL] | MFC [1] [µg/mL] | MFC [2] [µg/mL] | MFC [3] [µg/mL] | MFC [4] [µg/mL] | MFC [5] [µg/mL] | MFC [6] [µg/mL] | MFC [7] [µg/mL] | MFC [8] [µg/mL] | MFC [9] [µg/mL] | MFC [10] [µg/mL]
O=C1CCC(=O)N1CCc1ccccc1 | > 250 | > 250 | > 250 | > 250 | > 250 | > 250 | > 250 | > 250 | > 250 | > 250 | > 250 | > 250 | > 250 | > 250 | > 250 | > 250 | > 250 | > 250 | > 250 | > 250
O=C1CCC(=O)N1CCCc1ccccc1 | > 250 | > 250 | > 250 | > 250 | > 250 | > 250 | > 250 | > 250 | > 250 | > 250 | > 250 | > 250 | > 250 | > 250 | > 250 | > 250 | > 250 | > 250 | > 250 | > 250
O=C1CCC(=O)N1CCCCc1ccccc1 | > 250 | > 250 | > 250 | > 250 | > 250 | > 250 | > 250 | > 250 | > 250 | > 250 | > 250 | > 250 | > 250 | > 250 | > 250 | > 250 | > 250 | > 250 | > 250 | > 250
O=C1C=CC(O)N1c1ccccc1 (stereo not given) | > 250 | > 250 | 250 (≈ 1430 µM) | > 250 | > 250 | > 250 | > 250 | > 250 | > 250 | > 250 | > 250 | > 250 | > 250 | > 250 | > 250 | > 250 | > 250 | > 250 | > 250 | > 250
O=C1C=CC(O)N1Cc1ccccc1 (stereo not given) | > 250 | > 250 | 250 (≈ 1320 µM) | > 250 | > 250 | > 250 | > 250 | > 250 | > 250 | > 250 | > 250 | > 250 | > 250 | > 250 | > 250 | > 250 | > 250 | > 250 | > 250 | > 250

Second part, led by results:

MIC [1] [µg/mL] | MIC [2] [µg/mL] | MIC [3] [µg/mL] | MIC [4] [µg/mL] | MIC [5] [µg/mL] | MIC [6] [µg/mL] | MIC [7] [µg/mL] | MIC [8] [µg/mL] | MIC [9] [µg/mL] | MIC [10] [µg/mL] | SMILES | MFC [1] [µg/mL] | MFC [2] [µg/mL] | MFC [3] [µg/mL] | MFC [4] [µg/mL] | MFC [5] [µg/mL] | MFC [6] [µg/mL] | MFC [7] [µg/mL] | MFC [8] [µg/mL] | MFC [9] [µg/mL] | MFC [10] [µg/mL]
> 250 | 31.2 (≈ 154 µM) | 62.5 (≈ 308 µM) | 250 (≈ 1230 µM) | > 250 | > 250 | 62.5 (≈ 308 µM) | 250 (≈ 1230 µM) | 62.5 (≈ 308 µM) | 62.5 (≈ 308 µM) | O=C1C=CC(O)N1CCc1ccccc1 (stereo not given) | > 250 | 62.5 (≈ 308 µM) | > 250 | > 250 | > 250 | > 250 | 125 (≈ 615 µM) | > 250 | 125 (≈ 615 µM) | 125 (≈ 615 µM)
250 (≈ 1150 µM) | 31.2 (≈ 144 µM) | 62.5 (≈ 288 µM) | 125 (≈ 575 µM) | 125 (≈ 575 µM) | > 250 | 62.5 (≈ 288 µM) | 62.5 (≈ 288 µM) | 62.5 (≈ 288 µM) | 62.5 (≈ 288 µM) | O=C1C=CC(O)N1CCCc1ccccc1 (stereo not given) | > 250 | 62.5 (≈ 288 µM) | > 250 | 250 (≈ 1150 µM) | 250 (≈ 1150 µM) | > 250 | > 250 | 125 (≈ 575 µM) | 250 (≈ 1150 µM) | 125 (≈ 575 µM)
> 250 | 62.5 (≈ 270 µM) | 250 (≈ 1080 µM) | > 250 | > 250 | > 250 | > 250 | > 250 | 62.5 (≈ 270 µM) | 125 (≈ 540 µM) | O=C1C=CC(O)N1CCCCc1ccccc1 (stereo not given) | > 250 | 125 (≈ 540 µM) | > 250 | > 250 | > 250 | > 250 | > 250 | > 250 | 250 (≈ 1080 µM) | 250 (≈ 1080 µM)
